NR2E3 ag-1 = NR2E3 (human) agonism; GST-NR2E3/biotin-RetCOR TR-FRET, 1536-well; 0.12% of 320,000 active; Q9Y5X4; inhibition of corepressor binding, % at 4.78 µM;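 active = percent inhibition above the cutoff of mean plus 3 SD of all tested compounds, set per screening campaign, cut at about 20% in these data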;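 also: 0% = DMSO wells and 100% = biotin wells as full block of FRET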
Target sequence (Q9Y5X4 whole entry, looked up): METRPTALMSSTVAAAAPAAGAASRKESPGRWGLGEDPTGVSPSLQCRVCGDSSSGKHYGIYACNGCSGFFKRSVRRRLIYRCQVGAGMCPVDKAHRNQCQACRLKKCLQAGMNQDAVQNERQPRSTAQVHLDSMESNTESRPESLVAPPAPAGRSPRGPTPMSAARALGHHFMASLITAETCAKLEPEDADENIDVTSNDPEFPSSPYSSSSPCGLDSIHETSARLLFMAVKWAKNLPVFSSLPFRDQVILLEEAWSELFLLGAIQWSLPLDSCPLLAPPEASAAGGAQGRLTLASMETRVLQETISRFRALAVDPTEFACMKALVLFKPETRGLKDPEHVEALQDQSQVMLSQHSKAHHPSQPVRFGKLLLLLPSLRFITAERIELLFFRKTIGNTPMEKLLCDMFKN
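Material – GST-tagged NR2E3 plus biotinylated RetCOR corepressor · Quantity – NR2E3 fusion 1.35 nM · Times – 5 h incubation at 4 °C · Medium – pH 7.5 Tris-based buffer · Technique – TR-FRET, Eu(K)-anti-GST donor, streptavidin-D2 acceptor, ex 340, em 617/671 nm · Benchmarks – high control biotin, low control 0.6% DMSO · Format – 1536-well plates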
Neddyl block = blocks human cullin neddylation. TR-FRET cullin neddylation, biochemical. calls only at 25 µM. 0.58% of 360,000 active; in the data active = inhibition above about 36%
Rev-erbA mod = Rev-erb alpha (human) modulation | P20393 | Rev-erbα–FITC-DNA binding, fluorescence polarization, 90 min | activity, % at 10 µM | 0.79% of 370,000 active | AID 1259318;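 active = activity above about 14%, limit read from the data; passing the limit was not always enough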;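 also: 0% = DMSO wells with 35 nM protein and 100% = DMSO wells with 750 nM protein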
NR2E3 ag-2 = human photoreceptor-specific nuclear receptor agonism; Q9Y5X4; CHO-S Gal4-NCOR/VP16-NR2E3 two-hybrid, luciferase; 0.35% of 360,000 active; inhibition of corepressor binding, % at 3.98 µM; AID 602229;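 active = inhibition above the mean of all tested compounds plus 3 SD, cut at about 70% in these data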;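 also: 0% = DMSO with NR2E3 transfected cells and 100% = cells lacking NR2E3 construct; higher means lower luciferase signal from less NR2E3 corepressor binding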
PG9 binder = binds the HIV-1 gp120 antibody PG9 | TR-FRET gp120-PG9 antibody binding | inhibition, % at 6.7 µM | 0.43% of 360,000 active | AID 624416; in the data active = inhibition above about 8.5%
NR2E3 ag conf = NR2E3 agonism confirmed in two-hybrid assay; CHO-S mammalian two-hybrid NR2E3-NCOR, luciferase luminescence; 51% of 2,300 active; inhibition, % at 3.98 µM; shares compounds with NR2E3 ag-2;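 active = average inhibition above a cutoff equal to the mean inhibition of all tested compounds plus one SD, cut at about 70% in these data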;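 also: 0% = DMSO in NR2E3 cells and 100% = DMSO in cells lacking NR2E3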
GAL4-VP16 luc = counter-screen for NR2E3 agonists: GAL4-VP16 reporter inhibitors; 29% of 2,300 active; CHO-S GAL4-VP16 luciferase reporter, luminescence; shares compounds with NR2E3 ag-2; AID 624379; inhibition, % at 3.98 µM;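 active = mean inhibition above a cutoff equal to the average over all tested compounds plus one standard deviation, cut at about 70% in these data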;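 also: luciferase from a UAS reporter driven by GAL4-VP16 transactivation; 0% = DMSO with VP16-transfected cells and 100% = DMSO with cells lacking VP16; higher means less reporter light so more repression of VP16 activity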
Starred values were filed as active, the others as inactive; i = inactive; x = no result shown. Hits are enriched below; roughly 2% of the tested compounds scored in any of these assays.

SMILES	NR2E3 ag-1	Neddyl block	Rev-erbA mod	NR2E3 ag-2	PG9 binder	NR2E3 ag conf	GAL4-VP16 luc
CC(C)(C)c1ccc(-n2ncc3c2CCCC3NC(=O)CN2CCCCC2=O)cc1 (centres undefined)	-5	i	-4	58	-1	15	39
O=C(Nc1sc2c(c1C(=O)NCCCO)CCCC2)c1ccccc1	8	i	6	-43	-1	x	x
COc1ccc(Cl)cc1NC(=O)C(OC)c1ccccc1 (centres undefined)	4	i	0	-4	1	x	x
Cc1cccc(C(=S)N2CCOCC2)n1	-2	i	2	-17	1	x	x
CCN1/C(=C/c2ccc3cc(C)ccc3[n+]2CC)Sc2ccc3sccc3c21	-6	i	x	25	x	x	x
CC(C)C[C@H](NC(=O)c1ccccc1)C(=O)N1CCC[C@H]1C(=O)NCc1ccccc1	x	x	1	x	0	x	x
COc1ccc(NC(=O)C2Cc3c(-c4cccc(F)c4)ccnc3O2)cc1OC (centres undefined)	x	i	0	73*	0	67	58
CCOC(=O)c1ccc(S(=O)(=O)Nc2ccc3cn[nH]c3c2)cc1	1	i	-3	62	0	48	56
Cc1ccccc1OCCCN1CCC(C(O)(c2ccccc2)c2ccccc2)CC1	x	x	-1	x	-3	x	x
CSc1cccc(NS(=O)(=O)c2ccc3c(c2)CCN3C(C)=O)c1	0	i	0	72*	0	85*	77*
Cc1ccccc1CN1CCCCC(NC(=O)C2CCC2)C1=O (centres undefined)	x	x	3	x	x	x	x
Cc1ccc(OCCN2CCN(c3ncnc4sc(C)c(C)c34)CC2)cc1	2	i	5	92*	2	98*	93*
Cc1ccsc1-c1nc(CSCC(=O)N2CCN(c3ccccc3)CC2)c(C)o1	4	i	0	58	-2	35	27
COc1ccc(CNCC(O)COc2cccc3c2OC(C)(C)C3)cc1 (centres undefined)	3	i	-3	51	-1	46	61
COc1ccc2oc(C(=O)OCC(=O)N3CCN(S(=O)(=O)c4ccc(C)cc4)CC3)c(C)c2c1	3	i	8	70*	-1	86*	72*
CC(C)(C)c1ccc(C(=O)N2CCN(C(=O)c3ccco3)CC2)cc1	2	i	14	-14	-2	x	x
O=C(NC1CCCCN(Cc2cccc(Cl)c2)C1=O)c1ccc(COc2ccccc2)cc1 (centres undefined)	x	x	7	x	x	x	x
COc1ccc(N(C(=O)c2snc(C(N)=O)c2N)C(C(=O)NCc2ccccc2)c2ccc(O)cc2)cc1OC (centres undefined)	x	i	6	-26	0	x	x
COc1cc2c(OC(C)=O)c3c(c(-c4ccc5c(c4)OCO5)c2cc1OC)C(=O)OC3	2	x	0	81*	1	98*	31
OC(c1cccc(OCc2ccccc2)c1)c1nnc(-c2ccccc2)o1 (centres undefined)	2	i	-3	87*	1	92*	76*
Cc1ccc(CS(=O)(=O)c2ncc(Cl)c(C(=O)Nc3nnc(C(C)C)s3)n2)cc1	-2	i	-3	57	-2	57	14
CCCCCCCCCn1c2c(c(=N)c3c1CCC3)CCC2	1	i	x	101*	x	99*	92*
COc1ccc(CNS(=O)(=O)c2ccc3c(c2)CCN3C(=O)C2CCC2)cc1	-2	i	-8	51	0	27	43
COc1cc2c(O)c3c(c(-c4ccc5c(c4)OCO5)c2cc1OC)C(=O)OC3	2	x	-3	82*	-2	99*	43
Cc1ccc2c(c1)[C@@H]1[C@H](CO2)[C@H](c2ccccc2)[C@@]2(C)C(=O)N[C@H](C)C(=O)N12	x	i	-2	-9	-1	x	x
CCOC(=O)c1cc(C)nc(SC)c1C#N	4	i	-1	-34	-1	x	x
CC1CCCN(CC(=O)Nc2ccc(S(=O)(=O)N3C(C)CCCC3C)cc2)C1 (centres undefined)	x	i	6	-34	0	x	x
CC(C)CC(=O)Nc1ccc(Oc2ccc3c(c2)C(=O)NC3=O)cc1	0	i	4	7	-1	x	x
